Consider 23 molecules from PubChem BioAssay AID488934 (Broad Institute, 2010).

For orientation: AC50 means the concentration at which the activity in the assay is half-maximal.

Results filed as inconclusive are left out. Calls of active or inactive are those of the source.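 The calls were made as follows: active = compounds raising caspase signal whose fitted AC50 lies at or below the top valid dose tested; inconclusive = flat curve at 30 to 70 percent activity, or a poor fit; inactive = the rest.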

One test has as its system Mel501 melanoma cells, caspase-3/7 Glo luminescence, 6 h. The experiment in a line: caspase-3/7 activation in A1-dependent Mel501 cells, dose response, A1 (Bcl2A1) inhibitor project, cell-based, human Mel501, dry powder (AID 488934).
Settings: not given
In outline: (§1)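 System: human Mel501 melanoma cell line / Input: 2500 cells per well / Times: 6 h compound at 37 °C, 1 h reagent at room temperature / Technique: Caspase-3/7 luminescence, DEVD-luciferin substrate / Buffer or medium: RPMI-1640, 10% FBS, plus TSA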
Turning to `Cc1c(C=O)c(C=O)c(C)n1Cc1ccccc1`, the AC50 is > 150 µM (inactive). With `Cc1cc(C(=O)CCl)c(C)n1CCc1ccc(Cl)cc1`, the AC50 was 17.8 µM. With `COc1ccc(N(C(=O)CCl)C(C(=O)NCCc2ccccc2)c2cccs2)cc1Cl` (stereo not drawn), the AC50 was 30.1 µM.

For the molecule `Cc1ccc(Sc2c([N+](=O)[O-])c(=O)n(C)c3ccccc23)cc1`, the concentration at half-maximal activity (AC50) was 69.7 µM. For `Cc1c(CCOC(=O)c2ccc(N3CCOCC3)c([N+](=O)[O-])c2)sc[n+]1CC#N`, the half-maximal activity concentration (AC50) is 18.8 µM. Still for that read-out and setting: in the case of `Cc1cccc(NC(=O)/C(C#N)=C/c2cn(CC(=O)NCc3ccco3)c3ccccc23)c1` it was > 150 µM (inactive).

Test system in a further test: not listed separately
The description is as above. The note with it: Mel501 melanoma cells, caspase-3/7 Glo luminescence, 6 h; at 135 µM (top of the series). An outline of the steps: as §1
`CC(=O)N[C@H]1[C@H](O[C@H]2CC[C@@]3(C)C(CC[C@]4(C)C3CC=C3[C@@H]5CC(C)(C)CC[C@]5(C(=O)OC5OCC(O)C(O)C5O)C(O)C[C@]34C)C2(C)C)O[C@H](COC2OCC(O)C(OC3OCC(O)C(O)C3O)C2O)[C@@H](O[C@@H]2O[C@@H](C)[C@H](O)[C@@H](O)[C@H]2O[C@@H]2O[C@@H](C)[C@H](O)[C@@H](O)[C@H]2O)[C@@H]1O` (stereo partly drawn): the caspase activation is -0.618% (inactive).

The test is the same for the next values; noted with them: Mel501 melanoma cells, caspase-3/7 Glo luminescence, 6 h; at 150 µM (top of the series).
For `COc1cccc(C(=O)C(C#N)=C(SC)SC)c1`, the caspase activation is -0.394% (inactive).

As to `Cc1cccc(CS(=O)(=O)c2ncc(Cl)c(C(=O)Nc3nnc(C(C)C)s3)n2)c1`, the caspase activation was -1.69% (inactive). Consider `Cc1ccc(CS(=O)(=O)c2ncc(Cl)c(C(=O)Nc3nnc(C(C)C)s3)n2)cc1`, for which the caspase activation was -1.79% (inactive). As for `CCc1cc2c(=O)c(-c3cnn(-c4ccccc4)c3)c(C)oc2cc1OCC(=O)Nc1cccc(C)c1`, the caspase activation is 0.716% (inactive). For `CCOC(=O)CSC1=N/C(=C/c2ccc(-n3cncn3)cc2)C(=O)N1C(C)=O`, the caspase activation is 0.822% (inactive).

Regarding `O=C(CCl)N=c1sccn1Cc1ccccc1Cl`, the caspase activation was 2.16% (inactive). On the same count and under the same terms, for `C=C1[C@@H](C)[C@H]2[C@H](Cc3ccccc3)NC(=O)[C@]23[C@H](OC(C)=O)/C=C/[C@](C)(O)C(=O)[C@@H](C)C/C=C/[C@H]3[C@@H]1O` the value was 0.757% (inactive); for `CCc1nnc(NC(=O)c2nc(S(=O)(=O)Cc3ccccc3)ncc2Cl)s1`, -0.521% (inactive); for `Cn1c(=NC(=O)CCl)sc2ccccc21`, 0.601% (inactive).

As to `O=C(Oc1cccc(/C=N/Nc2nc(Nc3ccccc3)nc(N3CCOCC3)n2)c1)c1ccco1`, the caspase activation was 0.28% (inactive). With `COc1cc(/C=C(/C#N)c2nc3ccccc3[nH]2)ccc1OCC(=O)Nc1ccccc1C(C)C`, the caspase activation is 1.07% (inactive). Regarding `Nc1nc(F)nc2c1ncn2[C@@H]1O[C@H](CO)[C@@H](O)[C@H]1O`, the caspase activation was 0.438% (inactive). Same read-out and setting: for `C=C1[C@@H](C)[C@H]2[C@H](Cc3ccccc3)NC(=O)[C@]23OC(=O)/C=C\[C@H](O)CCC[C@@H](C)C/C=C/[C@H]3[C@@H]1O` the value was 0.77% (inactive).

As for `C/C1=C/C(=O)O[C@@H]2C[C@@H](CC[C@H](C)/C=C\CC1)O[C@@](O)(C1CSC(=O)N1)C2` (stereo partly drawn), the caspase activation is 0.0337% (inactive).

In the case of `CCSc1nnc(NC(=O)c2nc(S(=O)(=O)Cc3ccc(F)cc3)ncc2Cl)s1`, the caspase activation was -2.12% (inactive). The same measure, in the same setting: in the case of `CC(C)(C)n1nc(-c2ccc(Cl)cc2)c2c(N)ncnc21` it was 2.25% (inactive).
